# This is a sample that favours compounds with a hit; in the whole collection about 2.5% have one here.
# SENP7 inh: inhibitors of human SENP7 protease | Q9BQF6 | inhibition, % at 5 µM | actives 1.5% (n = 330,000) | recombinant SENP7, Z-RLRGG-aminoluciferin luminescence, 40 min;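 active = inhibition above about 50% at the single test dose, limit read from the data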;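 note: plate controls were DMSO with enzyme for no effect and no enzyme buffer wells for full effect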
# SENP1 inh: blocks the human SENP1 SUMO protease catalytic domain | Q9P0U3 | recombinant SENP1 catalytic domain, CyPet-SUMO1-YPet FRET cleavage | inhibition, % at 10 µM | actives 0.21% (n = 360,000) | AID 624204;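 active = inhibition at least 30% at 10 µM, raw YFP signal under a set limit, fluorescence ratio 0.5 to 1.5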;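 note: 0% = enzyme with DMSO and 100% = no enzyme wells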
#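 material = recombinant human SENP1 catalytic domain, His6-tagged | quantity = 20 pM enzyme | reagent = 25 nM SUMO1 FRET substrate | compound dosing = 10 µM single point, 0.5% DMSO | timing = 50 min enzyme reaction, room temperature, light-protected | detection = FRET, CFP and YFP emission | control set = no-enzyme low, enzyme-DMSO high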
# SENP8 block-1: blocks the human protease SENP8; inhibition, % at 10 µM; actives 1.2% (n = 330,000); AID 2540; purified SENP8, Z-RLRGG-aminoluciferin cleavage, luminescence; Q96LD8; in the data active = inhibition above about 50%
# SENP6 block: blocks the human protease SENP6; AID 2599; Q9GZR1; Recombinant SENP6 catalytic domain, aminoluciferin luminescence; inhibition, % at 10 µM; actives 1.8% (n = 330,000);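 active = inhibition above about 50% at the single tested dose, limit read from the data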;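 note: plate controls were DMSO wells with enzyme for no effect and DMSO wells lacking enzyme for full effect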
# Target sequence (Q9GZR1 628-1112 limits assumed): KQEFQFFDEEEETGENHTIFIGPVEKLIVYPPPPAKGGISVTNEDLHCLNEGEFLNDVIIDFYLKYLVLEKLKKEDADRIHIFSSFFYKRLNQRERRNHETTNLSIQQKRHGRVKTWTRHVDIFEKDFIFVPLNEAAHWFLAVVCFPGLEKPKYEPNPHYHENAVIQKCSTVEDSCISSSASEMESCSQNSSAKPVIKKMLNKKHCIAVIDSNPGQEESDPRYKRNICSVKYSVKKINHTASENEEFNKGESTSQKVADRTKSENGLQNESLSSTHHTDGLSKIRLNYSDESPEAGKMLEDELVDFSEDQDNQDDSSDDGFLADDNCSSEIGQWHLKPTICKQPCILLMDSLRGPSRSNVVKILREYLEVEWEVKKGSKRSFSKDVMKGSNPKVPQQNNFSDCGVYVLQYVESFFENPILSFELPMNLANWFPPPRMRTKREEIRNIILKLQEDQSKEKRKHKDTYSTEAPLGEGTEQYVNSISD
# SENP8 block-2: blocks human SENP8 cleavage of Nedd8 substrate; actives 0.64% (n = 360,000); recombinant SENP8, Nedd8 substrate fluorescence; inhibition, % at 20 µM; AID 602440; in the data active = inhibition mostly above about 40%, no sharp cut-off; inactive = mostly below about 27%
# SENP8 conf: human SENP8 inhibition, confirmed; Recombinant SENP8, Z-RLRGG-aminoluciferin luminescence, 60 min; shares compounds with SENP7 inh; actives 40% (n = 6,200); inhibition, % at 12.5 µM;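 active = mean inhibition across replicates above about 50%, limit read from the data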
# SENP6 conf: confirmation of human SENP6 protease inhibitors. recombinant SENP6, Z-RLRGG-aminoluciferin luminescence. shares compounds with SENP7 inh. actives 58% (n = 6,200). inhibition, % at 12.5 µM
# SENP7 conf: confirmation of human SENP7 protease inhibitors; recombinant SENP7, Z-RLRGG-aminoluciferin luminescence, 40 min; inhibition, % at 12.5 µM; actives 69% (n = 6,200); shares compounds with SENP7 inh
# Casp3 SENP sel: selectivity test for SENP inhibitors: human caspase-3 inhibition | shares compounds with SENP7 inh | inhibition, % at 12.5 µM | actives 60% (n = 6,200) | purified caspase-3, Z-DEVD-aminoluciferin luminescence, 60 min;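 active = mean inhibition above about 50%, limit read from the data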;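 note: plate controls were enzyme with DMSO for no effect and wells without caspase-3 for full effect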
# SENP luc ctr: counter-screen for SENP inhibitors: luminescence interference; Pre-incubated SENP8/Z-RLRGG-aminoluciferin, luciferase luminescence interference; AID 488919; actives 39% (n = 6,200); shares compounds with SENP7 inh; inhibition, % at 12.5 µM;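 active = mean inhibition above about 50% when retested at one dose, limit read from the data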;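 note: plate controls were DMSO wells with completed reaction for no effect and substrate without enzyme for full effect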
# Starred values were filed as active, the others as inactive; · = no result shown.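 Rule for the calls, unless noted: active = mean inhibition above about 50% in the one-dose retest (limit read from the data); inactive = the rest.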
SMILES,SENP7 inh,SENP1 inh,SENP8 block-1,SENP6 block,SENP8 block-2,SENP8 conf,SENP6 conf,SENP7 conf,Casp3 SENP sel,SENP luc ctr
COc1ccc(C=Nc2ccc3[nH]ncc3c2)c(O)c1,18,-12,-7,62*,-179,17,4,10,10,6
CCc1nnc(NC(=O)CN2CCOCC2)s1,99*,0,-7,-15,4,11,6,5,1,4
O=C(CN(Cc1ccccc1)S(=O)(=O)c1ccc(F)cc1)NCc1ccccn1,-2,0,-3,-2,6,·,·,·,·,·
N#Cc1ccc(C(=O)Nc2nnc(-c3ccccn3)o2)cc1,58*,-1,51*,69*,4,64*,60*,89*,86*,56*
COc1ccc(C(=O)N2CCc3ccc(NC(=O)c4ccccn4)cc3C2)cc1F,8,1,-9,-11,5,·,·,·,·,·
O=C(/C=C/Nc1ccc(F)cc1)c1ccc(Br)cc1,79*,-25,37,1,-166,4,8,12,36,-3
COc1cc2c(cc1OC)C1C(C(=O)Nc3ccccc3N3CCN(C)CC3)c3ccccc3C(=O)N1CC2 (centres undefined),12,-2,-1,-8,7,·,·,·,·,·
O=C(c1cnn(-c2ccccc2)c1)c1cc(Br)ccc1O,-4,2,-13,-7,24,·,·,·,·,·
O=C(Nc1ccc(SC(F)F)cc1)c1ccccc1F,17,0,20,50*,16,37,35,73*,41,63*
N#C/C(=C(/O)COc1ccc(Cl)cc1)c1nc2ccccc2s1,1,0,81*,93*,7,·,·,·,·,·
COCCNC(=O)COC(=O)C1=Cc2ccccc2OC1,-2,0,10,-11,-76,·,·,·,·,·
Fc1ccc2nc(-c3ccccc3)ccc2c1,·,0,·,·,17,·,·,·,·,·
COc1ccc(/C(N)=N/OC(=O)c2cccs2)cc1OC,-3,1,-1,-8,2,·,·,·,·,·
Cc1cc(C(=O)N2CCN(Cc3ccc4c(c3)OCO4)CC2)cs1,-11,0,2,-4,2,·,·,·,·,·
Cc1ccc(C(O)C(=O)c2ccco2)cc1 (centres undefined),75*,-2,-8,3,11,-25,-18,-12,-12,-8
COc1ccc(CSc2nc3ccccc3[nH]2)cc1,94*,1,88*,96*,27,92*,94*,100*,92*,93*
COc1ccc(N(CC(=O)NCc2ccncc2)S(=O)(=O)c2ccc(C)c([N+](=O)[O-])c2)cc1,1,1,0,85*,22,-2,0,-2,-1,0
Cc1nc2ccc(S(=O)(=O)N(C)CC(=O)NCc3ccc4c(c3)OCO4)cc2s1,-1,3,-5,-3,21,·,·,·,·,·
COCCNC(=O)/C(C#N)=C/c1cccc(/C=C(\C#N)C(=O)NCCOC)c1,·,1,·,·,9,·,·,·,·,·
COc1cccc2sc3ccc(C#CC4(O)CCCCC4)cc3c(=O)c12,88*,-50,89*,93*,-320,91*,95*,100*,82*,46
c1ccc(-c2ccc3sccc3n2)cc1,85*,2,75*,83*,16,36,78*,94*,79*,57*
COC(=O)c1ccccc1NC(=O)Nc1cccnc1,1,-2,59*,77*,-33,5,72*,95*,92*,70*
Cc1nc(C)c(-c2csc(Nc3ncccc3C)n2)s1,59*,2,61*,67*,5,52*,60*,86*,50,25
Cc1cc2c(cc1C)CN(c1ccccc1)C2,43,4,57*,59*,22,51*,39,79*,79*,70*
N#CCSc1ccc(-c2nc3ccccc3[nH]2)cn1,68*,-1,48,7,-238,71*,68*,89*,82*,74*
SMILES,SENP7 inh,SENP1 inh,SENP8 block-1,SENP6 block,SENP8 block-2,SENP8 conf,SENP6 conf,SENP7 conf,Casp3 SENP sel,SENP luc ctr
CC(C)C(=O)Nc1nc(-c2ccc([N+](=O)[O-])cc2)cs1,-3,2,-8,-14,10,·,·,·,·,·
Cc1cc2nc(-c3ccc(Cl)cc3)c(CC3CCCCC3)n2c(C)c1Br,·,0,·,·,-1,·,·,·,·,·
CC(=O)NCCCNS(=O)(=O)c1ccc(C)cc1,-3,2,-2,-27,15,·,·,·,·,·
NS(=O)(=O)c1cccnc1Nc1c(Cl)cccc1Cl,-7,-2,-1,-17,13,·,·,·,·,·
Cn1cccc1-c1nc2ccc(NC(=O)c3ccco3)cc2[nH]1,-16,1,-13,-23,-75,·,·,·,·,·
CN(Cc1c(F)cccc1Cl)C(=O)c1ccc(NS(=O)(=O)c2ccc3[nH]c(=O)[nH]c3c2)cc1,0,1,0,-6,16,·,·,·,·,·
COc1ccc(CN(C)Cc2nc3scc(-c4ccccc4)c3c(=O)[nH]2)cc1OC,1,-8,-7,-2,11,·,·,·,·,·
N#Cc1ccccc1OCC(=O)NC(=O)NC1CCS(=O)(=O)C1 (centres undefined),6,0,2,1,-88,·,·,·,·,·
Cc1ccccc1-c1cnn(-c2cccc([N+](=O)[O-])c2)c1N,3,2,15,-4,11,·,·,·,·,·
O=C(N/N=C/c1ccc(OC(=O)c2cccs2)cc1)c1ccccn1,74*,4,13,21,-17,8,15,2,7,1
CC(=O)Nc1ccc(-c2cc(N)n(-c3ccccc3)n2)cc1,58*,-7,38,55*,-67,45,44,78*,80*,62*
CC1=NN(c2ccccc2)C(=O)/C1=C/c1c(C)[nH]n(-c2ccc(C)cc2)c1=O,-5,·,2,-4,·,·,·,·,·,·
Cn1c(N)c(C(=O)COC(=O)/C=C/c2ccc(Cl)c(Cl)c2)c(=O)n(C)c1=O,2,-2,-5,7,-10,·,·,·,·,·
COc1cc2c(C#N)c(N3CCCCC3)nc(N)c2c(N)n1,41,8,62*,66*,-412,25,34,43,6,20
